OX1R antag-1 – antagonists of human orexin 1 receptor. O43613. CHO/OX1R cells, Fluo-8 calcium fluorescence, orexin A. inhibition, % at 5 µM. 330,000 tested, 0.43% active. AID 434989;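 active means inhibition above its plate's threshold, mean inhibition of all tested compounds on the plate plus 3 SD, cut at about 37% in these data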;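 further: 0% = orexin A challenge wells and 100% = SB-334867-A antagonist wells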
Target sequence (O43613 whole entry, looked up): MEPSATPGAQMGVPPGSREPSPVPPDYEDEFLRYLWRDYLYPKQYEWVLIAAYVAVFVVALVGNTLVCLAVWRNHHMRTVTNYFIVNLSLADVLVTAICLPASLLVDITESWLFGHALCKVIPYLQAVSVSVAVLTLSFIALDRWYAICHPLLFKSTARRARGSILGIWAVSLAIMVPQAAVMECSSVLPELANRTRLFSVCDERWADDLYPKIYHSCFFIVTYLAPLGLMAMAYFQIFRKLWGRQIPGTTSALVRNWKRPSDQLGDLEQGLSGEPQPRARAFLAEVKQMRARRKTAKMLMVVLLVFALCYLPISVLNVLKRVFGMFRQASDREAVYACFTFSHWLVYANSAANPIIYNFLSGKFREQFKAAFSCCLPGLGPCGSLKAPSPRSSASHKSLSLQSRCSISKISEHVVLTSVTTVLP
CHO parental Ca – signal in parental CHO cells, OX1R antagonist counter-screen; 330,000 tested, 0.63% active; AID 463079; inhibition, % at 5.6 µM; parental CHO-K1, ATP-induced calcium, Fluo-8 fluorescence;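 active means inhibition above that plate's mean sample inhibition plus 3 SD, cut at about 26% in these data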;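 further: 0% = ATP-challenged DMSO wells and 100% = DMSO wells without ATP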
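Test system: parental CHO cells; detection: calcium-sensitive Fluo-8 fluorescence; evaluation: percent inhibition of calcium signal; also added: ATP as calcium-mobilizing challenge; repeats: one well per compound; control set: ATP-challenged DMSO wells low, unchallenged DMSO wells high; compound: single nominal dose of 5.6 µM per compound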
OX1R antag-2 – OX1R (human) antagonism; 330,000 tested, 1.8% active; O43613; OX1R-expressing cells, FRET antagonist read-out; inhibition, % at 6.6 µM; in the data active means inhibition mostly above about 38%, no sharp cut-off; inactive means mostly below about 40%;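 further: 0% = agonist challenge alone and 100% = reference antagonist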
TAAR1 ag – agonists of human TAAR1; 360,000 tested, 0.99% active; Q96RJ0; activation, % at 3 µM; AID 624467; CHO RD-HGA16 TAAR1, Fluo-8 calcium fluorescence; vehicle wells 0%, saturating PEA agonist 100%;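 active means activation above the mean activation of all test compounds in the run plus 3 SD, cut at about 38% in these data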
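Benchmarks: low control DMSO, high control PEA (EC100); System: CHO RD-HGA16 cells carrying human TAAR1 plus Gα16; Detection: Fluo-8 fluorescence, 5 s baseline then 140 s kinetic read; Schedule: 17-24 h plating, Fluo-8 75 min 37 °C, 30 min RT; Read-out basis: % activation from peak over basal fluorescence ratio, DMSO-to-PEA scaled.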
TAAR1 antag – antagonists of human TAAR1. inhibition, % at 3 µM. AID 624466. 360,000 tested, 1.5% active. CHO RD-HGA16 TAAR1, Fluo-8 calcium fluorescence, antagonist;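 active means inhibition above a per-plate cutoff, the mean inhibition of test compounds on that plate plus 3 SD, cut at about 49% in these data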;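 further: 0% = DMSO plus EC80 beta-PEA response and 100% = DMSO alone without agonist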
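Test system – hTAAR1-expressing CHO RD-HGA16 cells, Gα16-coupled · Reagent – β-PEA at EC80 concentration, post-compound challenge · Compound dosing – 3 µM, single point · Timing – 140 s kinetic read after compound, 140 s after agonist · Detection – Fluo-8 intracellular calcium dye fluorescence, real-time kinetic reads · Control set – DMSO and EC80 PEA controls · Repeats – n of 1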
GPR7 antag – antagonists of human GPR7 (neuropeptides B/W receptor 1). GPR7-expressing cells, fluorescence antagonist assay. inhibition, % at 4.4 µM. 290,000 tested, 1.1% active; in the data active means inhibition above about 16%, passing the limit was not always enough;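 further: cells stimulated with the agonist NPW; 0% = agonist with vehicle and 100% = vehicle without agonist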
* = called active by the depositor; · = not tested or not shown. A selection: hits, their analogues and other compounds. The true share with any hit is near 4.6%.

SMILES	OX1R antag-1	CHO parental Ca	OX1R antag-2	TAAR1 ag	TAAR1 antag	GPR7 antag
Cc1cccc(-c2ocnc2C(=O)Nc2ccccc2NC(=O)c2ccccn2)c1	-26	-12	66*	-2	18	-20
O=S(=O)(Nc1ccc(C(O)(C(F)(F)F)C(F)(F)F)cc1)c1cccc2cccnc12	·	·	·	4	5	·
O=C(Cc1ccc(NC(=O)C2CCN(C(=O)C3CCC3)CC2)cc1)Nc1cccc(C(=O)N2CCCC2)c1	·	·	·	-2	-11	·
COc1ccc(N2CCN(C(=O)c3ccc(NS(=O)(=O)c4ccc(F)c(F)c4)cc3)CC2)cc1	14	40*	15	5	-5	9
COC(=O)c1cc2c(ccn2-c2ccc(F)cc2)n1C(C)C	-32	-39	10	39*	-31	7
O=C(/C=C/c1ccccc1Cl)Nc1cccc(O)c1	-31	-16	34	29	-1	22*
CN(C)C1=NC[C@H](Cc2ccccc2)N1CCC1CCCC1	-20	-15	20	6	8	·
Cc1cccc(NC(=O)Nc2ccc3c(c2)N(C)C(=O)CS3)n1	-14	-15	10	10	37	-10
Cc1ccc(-c2nn(-c3ccccc3)cc2C(=O)Nc2ccc(C)c(S(=O)(=O)N3CCOCC3)c2)cc1	-14	-9	7	6	32	-3
Cc1cc(NC(=O)CCC(=O)N(Cc2ccco2)C(C(=O)NC2CCCCC2)c2ccccc2)no1 (centres undefined)	-18	-21	53*	5	11	-4
NC(Cc1ccc(C(F)(F)F)cc1)c1csc(Nc2ncccn2)n1 (centres undefined)	·	·	·	19	9	·
CCC(c1nnnn1Cc1cccs1)N1CCN(C2CCCC2)CC1 (centres undefined)	-17	-2	12	5	-1	20*
CCN1CCN(C(=O)c2cc(COc3ccc4ncccc4c3)on2)CC1	10	20	47	5	8	-3
Cc1ccc(S(=O)(=O)N(C)c2ccc(OCC(=O)Nc3nc4c(ccc5ccccc54)s3)cc2)cc1	-2	-2	9	-1	-14	-7
C[C@@H]1CN([C@@H](C)CO)C(=O)CCCn2nncc2CO[C@@H]1CN(C)C(=O)Nc1ccc(C(C)(C)C)cc1	·	·	·	0	-2	·
COC(=O)c1ccc(OCC(=O)NCCC2=CCCCC2)c(OC)c1	-12	-18	16	17	-5	·
COCCN1C(=O)/C(=C/c2ccc(N3CCCC3)cc2C)SC1=S	32	31*	12	34	51*	14
CCC(Sc1nc(N)cc(=O)[nH]1)C(=O)Nc1cc(C)on1 (centres undefined)	9	-1	19	5	3	1
COc1cc(NC(=O)CSc2ccc(-c3ccccn3)nn2)cc(OC)c1	2	-15	60*	6	-11	-9
O=C(CSc1nc(-c2ccccc2)nn1C(=O)c1ccccc1)Nc1cccc([N+](=O)[O-])c1	2	8	22	4	20	15
COc1ccc(C(CNC(=O)COc2ccccc2)N2CCCCC2)cc1 (centres undefined)	-36	-26	2	1	2	·
COc1ccc(CNC(=O)CCSCc2ccccc2C)cc1	-13	-15	26	0	-40	0
CC(=O)c1cccc(OCCCOc2cccc3cccnc23)c1	-23	-20	7	8	0	-16
O=C(Nc1ccc(O)cc1)/C(=C\C=C\c1ccccc1)NC(=O)c1ccccc1	-6	-8	6	6	50*	-5
Cc1ccc(C(=O)NCC(=O)OCC(=O)c2ccc3c(c2)NC(=O)CO3)cc1C	7	-3	26	2	-5	-8
SMILES	OX1R antag-1	CHO parental Ca	OX1R antag-2	TAAR1 ag	TAAR1 antag	GPR7 antag
CC(C)(C)C(=O)/C=c1\s/c(=C\c2ccc(-c3ccc([N+](=O)[O-])cc3)o2)c(=O)n1CC(=O)NC(N)=O	71*	64*	9	53*	59*	10
O=C(NCc1cccnc1)C(=O)N/N=C/c1ccc([N+](=O)[O-])cc1	-29	-4	59*	9	-17	-7
CC(=O)Cc1nsc(NC(=O)c2ccc(-c3ccc(F)cc3)o2)n1	8	-19	61*	3	-24	8
Cc1ccc(C)c(NC(=O)c2cc(C)nc3ccccc23)c1	-16	67*	17	2	3	-3
O=C(COc1c(F)c(F)c(C(F)(F)F)c(F)c1F)Nc1ccc(N2CCOCC2)c(Cl)c1	0	17	-1	22	12	8
O=C(NCc1ccco1)c1cc([N+](=O)[O-])ccc1N1CCCCC1	-23	-11	34	3	-11	6
Cc1ccc(O)c(-c2cc(-c3cccc(Br)c3)n[nH]2)c1	24	54*	12	-1	6	-15
NS(=O)(=O)c1ccc(Nc2ncccc2[N+](=O)[O-])cc1	1	4	58*	4	12	-1
CC(C)OCCCn1c(=N)c(C(N)=S)cc2c(=O)n3ccccc3nc21	-34	-24	75*	2	4	3
COc1cccc(CC(=O)OCC(=O)NNC(=O)c2ccc([N+](=O)[O-])cc2)c1	-11	-9	60*	-1	-33	-5
CCc1nnc(NC(=O)CCC(=O)N2CCN(CCc3ccccc3)CC2)s1	-20	-12	5	4	-41	·
O=C1Nc2ccccc2C12Nc1ccccc1-c1nc3ccccc3n12 (centres undefined)	-23	-8	8	2	6	21*
COc1cccc(NC(=O)c2cc3ccccc3o/c2=N\O)c1	-24	-11	24	7	25	0
O=C(NCc1ccco1)c1cccn2c(=O)c3sccc3nc12	-29	-21	42*	5	-2	-3
COc1ccc(C2=NNC(=O)C2(C)Br)cc1 (centres undefined)	·	·	·	1	-16	·
CC(=O)N1CCN(c2ccc(N3CCN(C(C)=O)[C@H](C)C3)c(C)c2)[C@H](C)C1	·	·	·	2	-18	·
Cc1ccc(S(=O)(=O)N=N/C=C2\C=CC=CN2O)cc1	·	·	·	1	6	·
O=C(CSc1ccc2ccccc2n1)NCc1ccc2c(c1)OCO2	-6	-27	54*	2	-2	-21
